Measured values published in ChEMBL document CHEMBL3853327 (J Med Chem, 2016).

Columns and labels:
[1] = system: Human immunodeficiency virus 1; assay: Antiviral activity against HIV1 3B harboring reverse transcriptase K103N mutant infected in human MT4 cells assessed as protection against virus induced cytotoxicity after 5 days by MTT assay; type: functional, cell-based; details: Human immunodeficiency virus 1, 3B, MT4, 120 h
Summary of the method: (§1)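 MTT cytopathicity assay in MT-4 cells (6 × 10^5 cells/mL). Compounds serially diluted 5-fold in triplicate wells, run in parallel on infected and mock-infected cells. Virus added at 100−300 CCID50 per well. Viability read spectrophotometrically at 540 and 690 nm after 5 days, using the median OD of three wells. EC50 is the concentration giving 50% protection from viral cytopathogenicity.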

[2] = Apparent clearance during terminal phase in Sprague-Dawley rat plasma at 16 mg/kg administered through oral gavage measured at 5 mins to 24 hrs post dosing by LC/MS analysis; type: ADME, organism-based; details: read-out: CLz/F (converted)
Summary of the method: (§2)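 Male Sprague-Dawley rats, ten randomly split into two groups (n = 5), single gavage dose of 8 or 16 mg·kg−1 in PEG 400/normal saline (70/30, V/V). Jugular sinus blood into heparinized tubes at 5 min to 24 h; plasma separated at 2200g for 8 min, stored −20 °C. Methanol precipitation with internal standard, LC-MS quantitation against plasma standard curves. Parameters reported as mean ± SD.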

[3] = Antiviral activity against HIV2 ROD harboring reverse transcriptase infected in human MT4 cells assessed as protection against virus induced cytotoxicity after 5 days by MTT assay; type: functional, cell-based, Human immunodeficiency virus type 2 (ISOLATE ROD); details: Human immunodeficiency virus 2, MT4, 120 h; summary of the method: as §1
[4] = target: Human immunodeficiency virus type 1 reverse transcriptase (Human immunodeficiency virus 1, UniProt Q72547, K103N/Y181C); assay: Inhibition of recombinant HIV1 reverse transcriptase K103N/Y181C double mutant using DIG-dUTP/biotin-dUTP/dTTP assessed as suppression of biotin-dUTP incorporation after 1 hr by ELISA
[5] = Selectivity index, ratio of CC50 for human mock-infected MT4 cells to EC50 for HIV1 RES056 harboring reverse transcriptase K103N/Y181C double mutant infected in human MT4 cells; type: toxicity, cell-based; details: MT4 cells (mock-infected for CC50, HIV-1 infected for EC50)
Summary of the method: (§3)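 Selectivity index is CC50/EC50. CC50 is the concentration that reduces OD540 of mock-infected MT-4 cells by 50% in the 5-day MTT assay. EC50 is the 50% protection from virus-induced cytopathicity, measured in parallel on infected wells.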

[6] = AUMC (0 to infinity) in Sprague-Dawley rat plasma at 8 mg/kg administered through oral gavage measured at 5 mins to 24 hrs post dosing by LC/MS analysis; type: ADME, organism-based; details: in vivo; summary of the method: as §2
[7] = system: Human immunodeficiency virus 1; assay: Potency index, ratio of ETV EC50 to compound EC50 for HIV1 3B harboring reverse transcriptase E138K mutant infected in human MT4 cells; type: functional
[8] = Apparent volume of distribution during terminal phase in Sprague-Dawley rat plasma at 8 mg/kg administered through oral gavage measured at 5 mins to 24 hrs post dosing by LC/MS analysis; type: ADME, organism-based; details: read-out: Vz/F; summary of the method: as §2
[9] = Tmax in Sprague-Dawley rat plasma at 8 mg/kg administered through oral gavage measured at 5 mins to 24 hrs post dosing by LC/MS analysis; type: ADME, organism-based; details: in vivo; summary of the method: as §2
[10] = Selectivity index, ratio of CC50 for human mock-infected MT4 cells to EC50 for HIV1 3B harboring reverse transcriptase F227L/V106A double mutant infected in human MT4 cells; type: toxicity, cell-based; details: MT4 cells (mock-infected for CC50, HIV-1 infected for EC50); summary of the method: as §3
[11] = MRT (0 to infinity) in Sprague-Dawley rat plasma at 8 mg/kg administered through oral gavage measured at 5 mins to 24 hrs post dosing by LC/MS analysis; type: ADME, organism-based; summary of the method: as §2
[12] = AUC (0 to infinity) in Sprague-Dawley rat plasma at 16 mg/kg administered through oral gavage measured at 5 mins to 24 hrs post dosing by LC/MS analysis; type: ADME, organism-based; design: dose 16 mg/kg, time infinity, route oral; details: in vivo; summary of the method: as §2
[13] = system: Human immunodeficiency virus 1; assay: Antiviral activity against HIV1 3B harboring reverse transcriptase E138K mutant infected in human MT4 cells assessed as protection against virus induced cytotoxicity after 5 days by MTT assay; type: functional, cell-based; details: Human immunodeficiency virus 1, 3B, MT4, 120 h; summary of the method: as §1
[14] = AUMC (0 to t) in Sprague-Dawley rat plasma at 16 mg/kg administered through oral gavage measured at 5 mins to 24 hrs post dosing by LC/MS analysis; type: ADME, organism-based; details: in vivo; summary of the method: as §2
[15] = system: Human immunodeficiency virus 1; assay: Fold resistance, ratio of EC50 for HIV1 3B harboring reverse transcriptase L100I mutant infected in human MT4 cells to EC50 for wild type HIV1 3B harboring reverse transcriptase infected in human MT4 cells; type: functional
Summary of the method: (§4)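 Fold resistance is the EC50 against the mutant HIV-1 strain divided by the EC50 against WT IIIB. Both EC50s come from the MT-4 MTT cytoprotection assay (5-day read, 100−300 CCID50 inoculum).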

[16] = Selectivity index, ratio of CC50 for human mock-infected MT4 cells to EC50 for wild type HIV1 3B harboring reverse transcriptase infected in human MT4 cells; type: toxicity, cell-based; details: MT4 cells (mock-infected for CC50, HIV-1 infected for EC50); summary of the method: as §3
[17] = Apparent half life in Sprague-Dawley rat plasma at 8 mg/kg administered through oral gavage measured at 5 mins to 24 hrs post dosing by LC/MS analysis; type: ADME, organism-based; details: in vivo; summary of the method: as §2
[18] = Selectivity index, ratio of CC50 for human mock-infected MT4 cells to EC50 for HIV1 3B harboring reverse transcriptase L100I mutant infected in human MT4 cells; type: toxicity, cell-based; details: MT4 cells (mock-infected for CC50, HIV-1 infected for EC50); summary of the method: as §3
[19] = Inhibition of recombinant wild type HIV1 reverse transcriptase using DIG-dUTP/biotin-dUTP/dTTP assessed as suppression of biotin-dUTP incorporation after 1 hr by ELISA; design: species or system Human immunodeficiency virus 1
Summary of the method: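 Recombinant WT HIV-1 RT in a Roche colorimetric kit: template plus DIG-dUTP, biotin-dUTP and dTTP, ±inhibitor, 1 h at 37 °C. Product captured on streptavidin plate 1 h at 37 °C, anti-DIG-POD 1 h at 37 °C, ABTS developed at 25 °C, read at OD405. IC50 is the concentration inhibiting biotin-dUTP incorporation by 50%.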

[20] = MRT (0 to t) in Sprague-Dawley rat plasma at 16 mg/kg administered through oral gavage measured at 5 mins to 24 hrs post dosing by LC/MS analysis; type: ADME, organism-based; summary of the method: as §2
[21] = Selectivity index, ratio of CC50 for human mock-infected MT4 cells to EC50 for HIV1 3B harboring reverse transcriptase E138K mutant infected in human MT4 cells; type: toxicity, cell-based; details: MT4 cells (mock-infected for CC50, HIV-1 infected for EC50); summary of the method: as §3
[22] = VRT (0 to t) in Sprague-Dawley rat plasma at 16 mg/kg administered through oral gavage measured at 5 mins to 24 hrs post dosing by LC/MS analysis; type: ADME, organism-based; details: in vivo; summary of the method: as §2
[23] = system: Human immunodeficiency virus 1; assay: Potency index, ratio of ETV EC50 to compound EC50 for HIV1 3B harboring reverse transcriptase Y181C mutant infected in human MT4 cells; type: functional
[24] = system: Human immunodeficiency virus 1; assay: Potency index, ratio of ETV EC50 to compound EC50 for wild type HIV1 3B harboring reverse transcriptase infected in human MT4 cells; type: functional
[25] = Cmax in Sprague-Dawley rat plasma at 8 mg/kg administered through oral gavage measured at 5 mins to 24 hrs post dosing by LC/MS analysis; type: ADME, organism-based; design: dose 8 mg/kg, route oral; details: in vivo; summary of the method: as §2
[26] = system: Human immunodeficiency virus 1; assay: Antiviral activity against HIV1 3B harboring reverse transcriptase L100I mutant infected in human MT4 cells assessed as protection against virus induced cytotoxicity after 5 days by MTT assay; type: functional, cell-based; details: Human immunodeficiency virus 1, 3B, MT4, 120 h; summary of the method: as §1
[27] = system: Human immunodeficiency virus 1; assay: Fold resistance, ratio of EC50 for HIV1 3B harboring reverse transcriptase Y188L mutant infected in human MT4 cells to EC50 for wild type HIV1 3B harboring reverse transcriptase infected in human MT4 cells; type: functional; summary of the method: as §4

Cc1cc(C#N)cc(C)c1Oc1nc(NC2CCN(Cc3ccc(S(N)(=O)=O)cc3)CC2)nc2ccsc12
EC50 [1]: 2.9 nM
CL/F [2]: 155 mL/min/kg
EC50 [3]: ≥ 228000 nM
IC50 [4]: 360 nM
selectivity ratio [5]: 53500
AUMC [6]: 6474.1 ug/L.hr
Ratio EC50 [7]: 5
Vd/F [8]: 38.2 L/kg
Tmax [9]: 1 h
selectivity ratio [10]: > 78100
MRT inf [11]: 3.84 h
AUC [12]: 1756.7 ng·h/mL
EC50 [13]: 2.9 nM
AUMCt [14]: 5458.8 ug/L.hr
Ratio EC50 [15]: <3
selectivity ratio [16]: > 159000
t1/2(app) [17]: 2.51 h
selectivity ratio [18]: > 159000
IC50 [19]: 300 nM
MRT last [20]: 3.25 h
selectivity ratio [21]: > 75800
VRT(t) [22]: 9.29 hr2
Ratio EC50 [23]: 5
Ratio EC50 [24]: 3
Cmax [25]: 415 ng/mL
EC50 [26]: 3.4 nM
Ratio EC50 [27]: <3
